Key:
Rattus norvegicus [1] = test: Biodistribution of [125I]IBF in heart was determined in rats 15 minutes after intraveneous injection; type: ADME, organism-based; conditions: in vivo, iv, 0.25 h
Outline: (§1)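 Male Sprague–Dawley rats (225–300 g) with free access to food and water. Under halothane anesthesia they received [125I]IBF (8–10 μCi in 0.2 mL saline) into the femoral vein. Rats were killed by cardiac excision under halothane at the stated time. Organs were weighed and gamma-counted, and % dose/organ was taken against diluted aliquots of the injectate. Blood was assumed to be 7% of body weight and muscle 40%.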

Rattus norvegicus [2] = test: Biodistribution of [125I]IBF in striatum was determined in rats 120 minutes after intraveneous injection; type: ADME, organism-based; conditions: in vivo, iv, 2 h
Rattus norvegicus [3] = test: Biodistribution of [125I]IBF in striatum was determined in rats 30 minutes after intraveneous injection; type: ADME, organism-based; conditions: in vivo, iv, 0.5 h
Outline: (§2)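 Male Sprague–Dawley rats (225–300 g) with free access to food and water were anesthetized with halothane. Each received 0.2 mL saline containing 8–10 μCi [125I]IBF into the femoral vein and was killed by cardiac excision under halothane at set times. Organs were weighed and gamma-counted, and uptake was calculated against diluted aliquots of the injected dose.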

Rattus norvegicus [4] = test: Biodistribution of [125I]IBF in thyroid was determined in rats 30 minutes after intraveneous injection; type: ADME, organism-based, Thyroid gland; conditions: in vivo, iv, 0.5 h; outline: as §2
Rattus norvegicus [5] = test: Biodistribution of [125I]IBF in brain was determined in rats 60 minutes after intraveneous injection; type: ADME, organism-based; conditions: in vivo, iv, 1 h; outline: as §1
Rattus norvegicus [6] = test: Biodistribution of [125I]IBF in srtiatum was determined in rats 15 minutes after intraveneous injection; type: ADME, organism-based; conditions: in vivo, iv, 0.25 h
Rattus norvegicus [7] = test: Biodistribution of [125I]IBF in spleen was determined in rats 120 minutes after intraveneous injection; type: ADME, organism-based; conditions: in vivo, iv, 2 h; outline: as §1
Rattus norvegicus [8] = test: Biodistribution of [125I]IBF in liver was determined in rats 120 minutes after intraveneous injection; type: ADME, organism-based; conditions: in vivo, iv, 2 h; outline: as §1
Rattus norvegicus [9] = test: Biodistribution of [125I]-IBF in liver was determined in rats 60 minutes after intraveneous injection; type: ADME, organism-based; conditions: in vivo, iv, 1 h; outline: as §1
Rattus norvegicus [10] = test: Biodistribution of [125I]IBF in liver was determined in rats 30 minutes after intraveneous injection; type: ADME, organism-based; conditions: in vivo, iv, 0.5 h; outline: as §1
Rattus norvegicus [11] = test: Biodistribution of [125I]IBF in brain/blood was determined in rats 60 minutes after intraveneous injection; type: ADME, organism-based; conditions: in vivo, iv, 1 h
Rattus norvegicus [12] = test: Biodistribution of [125I]IBF in blood was determined in rats 15 minutes after intraveneous injection; type: ADME, organism-based; conditions: in vivo, iv, 0.25 h; outline: as §1
[13] = Biodistribution of [125I]IBF in blood was determined in rats 30 minutes after intraveneous injection; conditions: rat, in vivo, iv, 0.5 h
Rattus norvegicus [14] = test: Biodistribution of [125I]IBF in brain was determined in rats 120 minutes after intraveneous injection; type: ADME, organism-based; conditions: in vivo, iv, 2 h; outline: as §1
Rattus norvegicus [15] = test: Biodistribution of [125I]IBF in thyroid was determined in rats 15 minutes after intraveneous injection; type: ADME, organism-based, Thyroid gland; conditions: in vivo, iv, 0.25 h; outline: as §2
Rattus norvegicus [16] = test: Biodistribution of [125I]IBF in muscle was determined in rats 60 minutes after intraveneous injection; type: ADME, organism-based, Muscle tissue; conditions: in vivo, iv, 1 h; outline: as §1
Rattus norvegicus [17] = test: Biodistribution of [125I]IBF in brain/blood was determined in rats 15 minutes after intraveneous injection; type: ADME, organism-based; conditions: in vivo, iv, 0.25 h
Rattus norvegicus [18] = test: Biodistribution of [125I]IBF in muscle was determined in rats 15 minutes after intraveneous injection; type: ADME, organism-based, Muscle tissue; conditions: in vivo, iv, 0.25 h; outline: as §1
Rattus norvegicus [19] = test: Biodistribution of [125I]-IBF in blood was determined in rats 60 minutes after intraveneous injection; type: ADME, organism-based; conditions: in vivo, iv, 1 h; outline: as §1
Rattus norvegicus [20] = test: Biodistribution of [125I]IBF in thyroid was determined in rats 2 minutes after intraveneous injection; type: ADME, organism-based, Thyroid gland; conditions: in vivo, iv; outline: as §2
Rattus norvegicus [21] = test: Biodistribution of [125I]IBF in lung was determined in rats 30 minutes after intraveneous injection; type: ADME, organism-based; conditions: in vivo, iv, 0.5 h; outline: as §1
Rattus norvegicus [22] = test: Biodistribution of [125I]IBF in kidney was determined in rats 60 minutes after intraveneous injection; type: ADME, organism-based; conditions: in vivo, iv, 1 h; outline: as §1
Rattus norvegicus [23] = test: Biodistribution of [125I]-IBF in heart was determined in rats 60 minutes after intraveneous injection; type: ADME, organism-based; conditions: in vivo, iv, 1 h; outline: as §1
Rattus norvegicus [24] = test: Biodistribution of [125I]IBF in spleen was determined in rats 2 minutes after intraveneous injection; type: ADME, organism-based; conditions: in vivo, iv; outline: as §1
Rattus norvegicus [25] = test: Biodistribution of [125I]IBF in skin was determined in rats 15 minutes after intraveneous injection; type: ADME, organism-based, Zone of skin; conditions: in vivo, iv, 0.25 h; outline: as §1
Rattus norvegicus [26] = test: Biodistribution of [125I]IBF in kidney was determined in rats 2 minutes after intraveneous injection; type: ADME, organism-based; conditions: in vivo, iv; outline: as §1
Rattus norvegicus [27] = test: Biodistribution of [125I]IBF in kidney was determined in rats 120 minutes after intraveneous injection; type: ADME, organism-based; conditions: in vivo, iv, 2 h; outline: as §1
Rattus norvegicus [28] = test: Biodistribution of [125I]IBF in brain was determined in rats 2 minutes after intraveneous injection; type: ADME, organism-based; conditions: in vivo, iv; outline: as §1
Rattus norvegicus [29] = test: Biodistribution of [125I]IBF in heart was determined in rats 2 minutes after intraveneous injection; type: ADME, organism-based; conditions: in vivo, iv; outline: as §1
Rattus norvegicus [30] = test: Biodistribution of [125I]IBF in lung was determined in rats 120 minutes after intraveneous injection; type: ADME, organism-based; conditions: in vivo, iv, 2 h; outline: as §1

- Dose/organ (Rattus norvegicus [1]): 0.2%
- Dose/gram (Rattus norvegicus [2]): 0.444 % dose/g
- Dose/organ (Rattus norvegicus [3]): 0.66%
- Dose/organ (Rattus norvegicus [4]): 0.02%
- Dose/organ (Rattus norvegicus [5]): 0.17%
- Dose/organ (Rattus norvegicus [6]): 0.842%
- Dose/organ (Rattus norvegicus [7]): 0.03%
- Dose/organ (Rattus norvegicus [8]): 3.95%
- Dose/organ (Rattus norvegicus [9]): 9.84%
- Dose/organ (Rattus norvegicus [10]): 11.59%
- Dose/organ (Rattus norvegicus [11]): 1.9
- Dose/organ (Rattus norvegicus [12]): 1.8%
- Dose/organ [13]: 1.26%
- Dose/organ (Rattus norvegicus [14]): 0.07%
- Dose/organ (Rattus norvegicus [15]): 0.03%
- Dose/organ (Rattus norvegicus [16]): 4.97%
- Dose/organ (Rattus norvegicus [17]): 3.01
- Dose/organ (Rattus norvegicus [18]): 14.36%
- Dose/organ (Rattus norvegicus [19]): 0.98%
- Dose/organ (Rattus norvegicus [20]): 0.06%
- Dose/organ (Rattus norvegicus [21]): 0.82%
- Dose/organ (Rattus norvegicus [22]): 1.01%
- Dose/organ (Rattus norvegicus [23]): 0.05%
- Dose/organ (Rattus norvegicus [24]): 0.96%
- Dose/organ (Rattus norvegicus [25]): 8.46%
- Dose/organ (Rattus norvegicus [26]): 7.58%
- Dose/organ (Rattus norvegicus [27]): 0.68%
- Dose/organ (Rattus norvegicus [28]): 0.98%
- Dose/organ (Rattus norvegicus [29]): 0.81%
- Dose/organ (Rattus norvegicus [30]): 0.12%
SMILES: CCN1CCC[C@H]1CNC(=O)c1cc(I)cc2c1OCC2

Source: ChEMBL document CHEMBL1125116 (J Med Chem, 1990)
